Experimental data from ChEMBL document CHEMBL3272326, “Antitumor septacidin analogues” (J Med Chem, 1977).

Tests used:
L1210 [1] = assay: Inhibition of RNA synthesis in mouse L1210 cells after 3 hrs by [3H]uridine incorporation assay; format: functional; conditions: L1210, 3 h, read-out: ED50 (the source's name)
Method in brief: (§1)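 Cultured lymphoid leukemia L1210 cells; nucleic acid synthesis inhibition measured by a previously reported procedure, modified by adding 1% Me2SO for solubility.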

P388 (Mus musculus) [2] = assay: Antitumor activity against mouse P388 cells allografted in mouse assessed as tumor growth inhibition at optimum dose administered qd from day 1 to 9 relative to control
L1210 [3] = assay: Cytotoxicity against mouse L1210 cells; format: functional, cell-based; conditions: read-out: I50
P388 (Mus musculus) [4] = assay: Antitumor activity against mouse P388 cells allografted in mouse assessed as optimum dose administered qd from day 1 to 9
L1210 [5] = assay: Inhibition of DNA synthesis in mouse L1210 cells after 3 hrs by [3H]thymidine incorporation assay; format: functional; conditions: L1210, 3 h, read-out: ED50 (the source's name); method in brief: as §1
Salmonella typhimurium [6] = assay: Mutagenicity in Salmonella typhimurium TA1537 by Ames test in presence of S9 fraction; format: toxicity, organism-based; conditions: salmonella enterica subsp. enterica serovar typhimurium
Method in brief: (§2)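 Salmonella plate mutagenicity test; compounds tested at levels up to 1 μmol per plate.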

Salmonella typhimurium [7] = assay: Mutagenicity in Salmonella typhimurium TA1536 by Ames test in presence of S9 fraction; format: toxicity, organism-based; conditions: salmonella enterica subsp. enterica serovar typhimurium; method in brief: as §2
Salmonella typhimurium [8] = assay: Mutagenicity in Salmonella typhimurium TA1537 by Ames test; format: toxicity, organism-based; conditions: salmonella enterica subsp. enterica serovar typhimurium; method in brief: as §2
Salmonella typhimurium [9] = assay: Mutagenicity in Salmonella typhimurium TA1535 by Ames test in presence of S9 fraction; format: toxicity, organism-based; conditions: salmonella enterica subsp. enterica serovar typhimurium; method in brief: as §2
Salmonella typhimurium [10] = assay: Mutagenicity in Salmonella typhimurium TA1538 by Ames test in presence of S9 fraction; format: toxicity, organism-based; conditions: salmonella enterica subsp. enterica serovar typhimurium; method in brief: as §2
Salmonella typhimurium [11] = assay: Mutagenicity in Salmonella typhimurium TA1538 by Ames test; format: toxicity, organism-based; conditions: salmonella enterica subsp. enterica serovar typhimurium; method in brief: as §2
Salmonella typhimurium [12] = assay: Mutagenicity in Salmonella typhimurium TA1536 by Ames test; format: toxicity, organism-based; conditions: salmonella enterica subsp. enterica serovar typhimurium; method in brief: as §2
Salmonella typhimurium [13] = assay: Mutagenicity in Salmonella typhimurium TA1535 by Ames test; format: toxicity, organism-based; conditions: salmonella enterica subsp. enterica serovar typhimurium; method in brief: as §2
Calf thymus DNA = assay: Binding affinity to calf thymus helical DNA assessed as change in melting temperature by […] analysis; format: nucleic-acid assay; conditions: Bos taurus
Method in brief: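 Helix–coil transition temperature shift of isolated helical DNA in solution. Modified procedure: 0.010 M phosphate buffer with 10⁻⁵ M EDTA, pH 7.0, plus 5% Me2SO to solubilize compound.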

EC50 (L1210 [1])	EC50 (L1210 [5])	ΔTm (Calf thymus DNA)	SMILES	T/C (P388 (Mus musculus) [2])	IC50 (L1210 [3])	Activity (P388 (Mus musculus) [4])	Activity (Salmonella typhimurium [6])	Activity (Salmonella typhimurium [7])	Activity (Salmonella typhimurium [8])	Activity (Salmonella typhimurium [9])	Activity (Salmonella typhimurium [10])	Activity (Salmonella typhimurium [11])	Activity (Salmonella typhimurium [12])	Activity (Salmonella typhimurium [13])
18 µM	29 µM		CCCCCCCCCCCC(=O)NCC(=O)N[C@@H]1[C@@H](O)[C@H](O)[C@@H](Nc2ncnc3[nH]cnc23)O[C@H]1C	137%	> 10 µM	1 mg/kg								
5.5 µM	20 µM	0.5 °C	CCCCCCCCCCCC(=O)NCC(=O)N[C@@H]1[C@@H](O)[C@H](O)[C@@H](Nc2ncnc3[nH]cnc23)O[C@H]1CO	133%	3 µM	1 mg/kg	Non-toxic	Non-toxic	Non-toxic	Non-toxic	Non-toxic	Non-toxic	Non-toxic	Non-toxic
1.6 µM	2.5 µM	3.6 °C	CCCCCCCCCCCCCCCC(=O)NCC(=O)N[C@@H]1[C@@H](O)[C@H](O)[C@@H](Nc2ncnc3[nH]cnc23)O[C@H]1CO	136%	> 100 µM	0.5 mg/kg								
0.69 µM	1.6 µM	1.7 °C	CC(C)CCCCCCCCCCCCC(=O)NCC(=O)N[C@@H]1[C@@H](O)[C@H](O)[C@@H](Nc2ncnc3[nH]cnc23)O[C@H]1CO	149%	> 10 µM	0.5 mg/kg	Non-toxic	Non-toxic	Non-toxic	Non-toxic	Non-toxic	Non-toxic	Non-toxic	Non-toxic
> 1000 µM	> 1000 µM		CCOCCC(=O)NCC(=O)N[C@@H]1[C@@H](O)[C@H](O)[C@@H](Nc2ncnc3[nH]cnc23)O[C@H]1C	< 125%	> 500 µM	3.1 mg/kg								
> 1000 µM	> 1000 µM		CCCCCCCCCCCCCCCCC(NC(C)=O)C(=O)N[C@@H]1[C@@H](O)[C@H](O)[C@@H](Nc2ncnc3[nH]cnc23)O[C@H]1C (stereo partly specified)											
0.67 µM	1.5 µM	13.6 °C	COc1cccc2c1C(=O)c1c(O)c3c(c(O)c1C2=O)C[C@@](O)(C(=O)CO)C[C@@H]3O[C@H]1C[C@H](N)[C@H](O)[C@H](C)O1 [DOXORUBICIN]	193%	0.032 µM	1 mg/kg								
1.1 µM	1.8 µM	0.6 °C	CC(C)CCCCCCCCCCCCC(=O)NCC(=O)N[C@@H]1[C@@H](O)[C@H](O)[C@@H](Nc2ncnc3[nH]cnc23)O[C@H]1C	160%	> 20 µM	1 mg/kg								
> 1000 µM	> 1000 µM	0.5 °C	CC(C)CCCCCCCCCCCCC(=O)N[C@@H]1[C@@H](O)[C@H](O)[C@@H](Nc2ncnc3[nH]cnc23)O[C@H]1C	< 125%	> 100 µM	0.5 mg/kg	Non-toxic	Non-toxic	Non-toxic	Non-toxic	Non-toxic	Non-toxic	Non-toxic	Non-toxic
> 1000 µM	> 1000 µM	0.4 °C	CCOCCC(=O)NCC(=O)N[C@@H]1[C@@H](O)[C@H](O)[C@@H](Nc2ncnc3[nH]cnc23)O[C@H]1CO	< 125%	> 500 µM	3.1 mg/kg								
1 µM	0.4 µM		CC(C)CCCCCCCCCCCCC(=O)NCC(=O)N[C@@H]1[C@@H](O)[C@H](O)[C@@H](Nc2ncnc3[nH]cnc23)O[C@H]1C(O)CO (stereo partly specified)	154%	> 5 µM	0.5 mg/kg								
> 1000 µM	> 1000 µM		CCCCCC(=O)NCC(=O)N[C@@H]1[C@@H](O)[C@H](O)[C@@H](Nc2ncnc3[nH]cnc23)O[C@H]1C	< 125%	250 µM	0.5 mg/kg	Non-toxic	Non-toxic	Non-toxic	Non-toxic	Non-toxic	Non-toxic	Non-toxic	Non-toxic
